Screening data as filed in PubChem BioAssay.
bIAP act = bovine intestinal alkaline phosphatase activators, primary screen, biochemical, bovine IAP, CDP-star luminescence; AID 1016, 2008; purified bovine IAP, 30 min; stronger effect = higher value; fold of DMSO-control signal, blank-subtracted; actives 0.17% (n = 200,000); activation factor at 20 µM;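 active = activation factor of 2 or more at 20 µM, a signal rise over negative controls twice the positive control's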
mIAP act = activators of mouse IAP, primary screen, biochemical, luminescence, uHTS; actives 0.24% (n = 330,000); muIAP, CDP-Star luminescence, 30 min; stronger effect = higher value; 1 = vehicle-only enzyme signal, 0 = enzyme-free wells; activation factor at 10 µM; intestinal alkaline phosphatase [Mus musculus];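 active = activation factor of at least 2 at 20 µM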
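Assay system: mouse IAP enzyme / Compound: DMSO-dissolved test compounds / Timing: 30 min, room temperature / Measured by: luminescence from enzymatic CDP-Star hydrolysis / Control set: DMSO-only wells, enzyme-free buffer wells as negative control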
mIAP block = inhibitors of mouse IAP, primary screen, biochemical, luminescence, uHTS | intestinal alkaline phosphatase [Mus musculus] | purified mouse IAP, CDP-Star luminescence, 30 min | inhibition, % at 10 µM | actives 0.2% (n = 330,000);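 active = inhibition of at least 40% at 10 µM in the primary screen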
hIAP activ = human IAP activators, primary screen, biochemical, luminescence, uHTS. Intestinal-type alkaline phosphatase (Homo sapiens), P09923. purified human IAP, CDP-Star luminescence, 30 min; stronger effect = higher value; 1 = vehicle-only enzyme, 0 = enzyme-free background. activation factor at 10 µM. actives 0.16% (n = 330,000);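 active = activation factor of the enzyme at least 2-fold when tested at 20 µM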
Target sequence (P09923 whole entry, looked up): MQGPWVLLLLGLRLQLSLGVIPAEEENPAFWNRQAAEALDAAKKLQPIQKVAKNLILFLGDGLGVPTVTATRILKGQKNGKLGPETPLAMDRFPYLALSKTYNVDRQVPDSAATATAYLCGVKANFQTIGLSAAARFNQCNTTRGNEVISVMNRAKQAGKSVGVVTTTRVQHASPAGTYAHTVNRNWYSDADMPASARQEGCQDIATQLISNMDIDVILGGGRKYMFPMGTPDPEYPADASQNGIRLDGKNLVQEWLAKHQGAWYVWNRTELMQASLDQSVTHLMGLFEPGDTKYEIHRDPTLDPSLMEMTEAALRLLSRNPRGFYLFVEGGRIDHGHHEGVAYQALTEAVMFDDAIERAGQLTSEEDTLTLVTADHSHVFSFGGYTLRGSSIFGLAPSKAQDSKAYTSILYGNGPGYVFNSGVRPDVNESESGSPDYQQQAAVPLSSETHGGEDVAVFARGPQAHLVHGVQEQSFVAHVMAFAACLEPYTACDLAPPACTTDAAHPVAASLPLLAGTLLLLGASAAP
hIAP block = human IAP inhibitors, primary screen, biochemical, luminescence, uHTS; inhibition, % at 10 µM; actives 0.12% (n = 330,000); AID 2544, 2010; purified IAP, CDP-Star luminescence, 30 min; Intestinal-type alkaline phosphatase (Homo sapiens), P09923;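 active = inhibition reaching a set limit with compound at 10 µM in the primary screen, cut at about 35% in these data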
bIAP inh = bovine intestinal alkaline phosphatase inhibitors, primary screen, selectivity assay for TNAP inhibitor project, biochemical, bovine IAP, CDP-star luminescence; alkaline phosphatase, intestinal [Bos taurus]; purified bovine IAP, 30 min; AID 1019, 2008; inhibition, % at 20 µM; 190,000 tested, under 10 active;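 active = over 50% inhibition of intestinal alkaline phosphatase at 20 µM in the single-dose screen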
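Incubation: 30 min reaction at room temperature / Material: purified bovine intestinal alkaline phosphatase (IAP) enzyme / Input: enzyme at 1/65,000,000 dilution / Dosing: 20 µM single dose / Signal: CDP-star luminescence signal / Reagent: CDP-star chemiluminescent phosphatase substrate, 30 µM final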
mIAP inh confirm = inhibitors of mouse IAP, confirmation, biochemical, luminescence, single concentration; shares compounds with mIAP block; purified mouse IAP, CDP-Star luminescence, 30 min; inhibition, % at 10 µM; actives 4.7% (n = 11,000);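 active = inhibition of at least 40% at 10 µM in either of the two replicates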
Large screens that a line does not name were inactive (follow-up assays come after a bar, where shown); ! = repeats disagree. Compounds with a hit are over-represented: about 0.72% of the library has one in this group of screens.

CCOc1ccc(N(CC(=O)NCc2ccccc2)C(=O)Cn2nnc(-c3ccc(C)o3)n2)cc1	none (no result: bIAP act, bIAP inh)
COc1ccc(C(CNC(=O)c2ccc(OC)c(S(=O)(=O)N3CCCC3)c2)N2CCCC2)cc1 (centres undefined)	none (no result: bIAP act, bIAP inh)
O=C(CSc1nnc(-c2ccco2)c(-c2ccco2)n1)c1ccccc1	mIAP block 50 | mIAP inh confirm 51
Cc1cc(CN(C)C(=O)CC2C(=O)NCCN2Cc2c(F)cccc2Cl)n[nH]1 (centres undefined)	none
O=C(CSc1nnc(-c2ccco2)o1)c1ccccc1	mIAP block 44 | mIAP inh confirm 43
O=C(O)CC(C(=O)O)N1C(=O)/C(=C/c2ccc(-c3nc4ccccc4s3)o2)SC1=S (centres undefined)	mIAP block 63 | mIAP inh confirm 62
CCCCCCNC(=O)N[C@@H](C(=O)NCCC[C@H]1CN2C(=NC[C@@H]2Cc2ccccc2)N1CCc1cccc(OC)c1)C(C)C	mIAP act 3.3 (no result: bIAP act, bIAP inh) | mIAP inh confirm inactive
O=C(O)CC(C(=O)O)N1C(=O)/C(=C/C=C/c2ccco2)SC1=S (centres undefined)	mIAP block 74 (no result: bIAP act, bIAP inh) | mIAP inh confirm 80
COc1ccc(C(C)NC(=S)NCc2ccc(F)cc2)cc1 (centres undefined)	none (no result: bIAP act, bIAP inh)
O=C(CSc1nc2ccccc2o1)N/N=C/c1ccc(O)c(O)c1	mIAP block 67 (no result: bIAP act, bIAP inh) | mIAP inh confirm 74
O=C(NN1C(=O)/C(=C/C=C/c2ccco2)SC1=S)c1ccccc1O	mIAP block 87 (no result: bIAP act, bIAP inh) | mIAP inh confirm 93
O=C(Nc1nc(-c2ccccc2)cs1)Nc1ccc(F)cc1F	none
Cc1cc(C)cc(NC(=O)Nc2ccccc2N2CCCCC2)c1	mIAP act 3.3 (no result: bIAP act, bIAP inh) | mIAP inh confirm inactive
c1ccc2[nH]c(SCc3cn4ccccc4n3)nc2c1	none
COc1ccc(CCNC(=O)c2cc(-c3cc(C)cc(C)c3O)n[nH]2)cc1OC	none (no result: bIAP act, bIAP inh)
CN(CC(=O)Nc1ccc(F)cc1)CC(=O)NC1CCCCC1	none (no result: bIAP act, bIAP inh)
O=C(Nc1ccc(-n2ccc(C(F)(F)F)n2)cc1)Nc1cccc(Cl)c1	mIAP act 2.8 (no result: bIAP act, bIAP inh) | mIAP inh confirm inactive
O=C1c2c(O)cc(O)cc2O[C@H](c2ccc(O)c(O)c2)[C@H]1O	mIAP block 51 (no result: bIAP act, bIAP inh) | mIAP inh confirm 59
Cc1cccc(NC(=O)c2ccc(C3SCC(=O)N3CCc3ccccc3)cc2)c1C (centres undefined)	none
COc1ccc(N=C2NC(=O)/C(=C\c3ccco3)S2)cc1	mIAP block 40 | mIAP inh confirm 59
C#CCOCCOCCOCCNc1nc(N2CCN(C(=O)CCCCCCCCCCNC(=O)[C@H](CCCCN)n3cc(CCO)nn3)CC2)nc(N2CCN(C(=O)CCCCCCCCCCNC(=O)[C@H](CCCN=C(N)N)n3cc(C[C@@H](C)CC)nn3)CC2)n1	mIAP act 2.6 (no result: bIAP act, bIAP inh) | mIAP inh confirm inactive
O=C(CCNS(=O)(=O)c1ccc2[nH]c(=O)oc2c1)Nc1ccccc1	mIAP block 41 (no result: bIAP act, bIAP inh) | mIAP inh confirm 54
NNC(=S)Nc1ccc(S(=O)(=O)N2CCOCC2)cc1	none (no result: bIAP act, bIAP inh)
COc1ccc(C(=O)OCC(=O)Nc2ncc([N+](=O)[O-])s2)cc1OC	mIAP block 63 (no result: bIAP act, bIAP inh) | mIAP inh confirm 76
Cn1cccc1/C=C1\SC(=S)N(Nc2ccccc2)C1=O	mIAP block 40 (no result: bIAP act, bIAP inh) | mIAP inh confirm 50
COCC(C)NC(=O)C(C)N1c2cccc3cccc(c23)S1(=O)=O (centres undefined)	none (no result: bIAP act, bIAP inh)
O=C(O)c1ccccc1NS(=O)(=O)c1ccc2c3c(cccc13)C(=O)N2	none
CC(=O)c1ccc(N2CCN(CC(O)COCc3ccco3)CC2)cc1 (centres undefined)	none
O=C(Nc1ccc(Cl)cc1Cl)NC1CCN(S(=O)(=O)c2ccc(F)cc2)CC1	mIAP act 5.4 (no result: bIAP act, bIAP inh) | mIAP inh confirm inactive
O=C(NCc1ccccc1CN1CCCC1)C1CCN(C(=O)c2ccc(F)cc2)CC1	none (no result: bIAP act, bIAP inh)
COc1ccc(CNC(=O)Nc2cccc(C(F)(F)F)c2)cc1OC	mIAP act 2.2 | mIAP inh confirm inactive
O=C(Nc1ccc(Cl)cc1)N[C@@H]1c2c(ccc3ccccc23)OC[C@@H]1CO	mIAP act 13 | mIAP inh confirm inactive
Cc1ccccc1NC(=O)Cn1nc(C)n2cccc2c1=O	none (no result: bIAP act, bIAP inh)
O=C(O)c1ccc(CSc2n[nH]c(-c3ccco3)n2)cc1	mIAP block 58 | mIAP inh confirm 86
Cc1ccccc1OCC(=O)Nc1ccc(C(=O)Nc2ccccc2C(=O)O)cc1	none (no result: bIAP act, bIAP inh)
CCCNC(=O)c1ccc2c(=O)n(Cc3ccco3)c(=S)[nH]c2c1	mIAP block 64 | mIAP inh confirm 66
CC(/C=C/c1ccccc1)=N\Nc1nc2c(c(=O)[nH]c(=O)n2C)n1CCO	none (no result: bIAP act, bIAP inh)
Cc1cccc(C2=NN(c3ccccc3)[C@H](CO)[C@H]2c2ccccc2)c1	mIAP act 2.2 (no result: bIAP act, hIAP activ, hIAP block, bIAP inh) | mIAP inh confirm inactive
Cc1c(Cl)cccc1NC(=S)NCCC(c1ccccc1)c1ccccc1	mIAP act 4.1 | mIAP inh confirm inactive
CC12CCC(C/C1=N/O)C2(C)CBr (centres undefined)	none (no result: bIAP act, bIAP inh)
O=C1/C(=C/c2ccc(O)c([N+](=O)[O-])c2)SC(=S)N1Cc1ccccc1	none
O=C(Nc1ccc(F)cc1)Nc1cc(S(=O)(=O)N2CCOCC2)ccc1N1CCCC1	none
O=C1C[C@@H](c2ccccc2)Oc2cc(O)cc(O)c21	none (no result: bIAP act, bIAP inh)
CC(/C=N/NC(=O)Cn1cnc2ccccc21)=C\c1ccccc1	none
C#CCOCCOCCOCCNc1nc(N2CCN(C(=O)CCCCCCCCCCNC(=O)[C@H](CO)n3cc(CCCSC)nn3)CC2)nc(N2CCN(C(=O)CCCCCCCCCCNC(=O)[C@H](CCCCN)n3cc(C[C@@H](C)CC)nn3)CC2)n1	mIAP act 2.3 (no result: bIAP act, bIAP inh) | mIAP inh confirm inactive
Nc1ncc2c(n1)-c1ccoc1CC2	mIAP block 41 (no result: bIAP act, bIAP inh) | mIAP inh confirm 56
O=C(O)c1ccc(NC(=S)NC2CCCCC2)cc1	none
COCCN(CCOC)C(=O)c1ccc(SCc2ccc(C)cc2)c([N+](=O)[O-])c1	none
O=C1NN(c2cccc(Br)c2)C(=O)/C1=C/c1ccc(-c2cc([N+](=O)[O-])ccc2O)o1	mIAP block 45 (no result: bIAP act, bIAP inh) | mIAP inh confirm 47
CCN(CC)C(=O)CSc1nc2c(sc(=S)n2-c2ccccc2)c(=O)n1-c1ccc(OC)c(OC)c1	none (no result: bIAP act, bIAP inh)
CC(C)c1ccc(S(=O)(=O)Nc2ccc(O)c(Sc3ncn[nH]3)c2)cc1	none (no result: bIAP act, bIAP inh)
CN1C(=O)C(=O)/C(=C(/O)c2ccccc2)C1c1ccc(Br)cc1 (centres undefined)	none (no result: bIAP act, bIAP inh)
